According to PMC4703045 (Chemistry & biology, 2015):

Experiments:
[1] = test system: PKG Iβ; assay: PKG Iβ kinase activation assay; type: biochemical; details: Ni-IMAC-purified PKG Iβ, over basal activity (Figure S1B)
[2] = test system: KCa1.1 channel; assay: KCa1.1 channel open probability; type: biochemical, rat; details: 500 nM Ca2+
Method in brief: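 Inside-out patches excised from enzymatically dispersed cerebral artery smooth muscle cells. Bath (cytosolic face), mM: 140 KCl, 2 MgCl2, 0.1 Mg-ATP, 10 HEPES pH 7.3, 3 EGTA, CaCl2 to 500 nM. Pipette, mM: 120 NaCl, 20 KCl, 2 MgCl2, 1 CaCl2, 10 HEPES pH 7.4. […] NPo normalised to control patches; mean ± SEM.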

[3] = test system: endothelium-denuded posterior cerebral arteries; type: cell-based, rat; details: paxilline 1 µM; endothelium-denuded control PCAs without S1.5
[4] = test system: posterior cerebral arteries with intact endothelium; type: cell-based, rat; details: control PCAs with intact endothelium, without S1.5
[5] = molecular target: T1, PKG Iα (Bos taurus, UniProt P00516); assay: PKG Iα kinase activation, γ32P-ATP incorporation assay with W15 substrate; type: biochemical; details: for activation of PKG Iα (in words): absence of cGMP, 15 min pre-incubation at 30°C
T1 sequence (P00516 1-671): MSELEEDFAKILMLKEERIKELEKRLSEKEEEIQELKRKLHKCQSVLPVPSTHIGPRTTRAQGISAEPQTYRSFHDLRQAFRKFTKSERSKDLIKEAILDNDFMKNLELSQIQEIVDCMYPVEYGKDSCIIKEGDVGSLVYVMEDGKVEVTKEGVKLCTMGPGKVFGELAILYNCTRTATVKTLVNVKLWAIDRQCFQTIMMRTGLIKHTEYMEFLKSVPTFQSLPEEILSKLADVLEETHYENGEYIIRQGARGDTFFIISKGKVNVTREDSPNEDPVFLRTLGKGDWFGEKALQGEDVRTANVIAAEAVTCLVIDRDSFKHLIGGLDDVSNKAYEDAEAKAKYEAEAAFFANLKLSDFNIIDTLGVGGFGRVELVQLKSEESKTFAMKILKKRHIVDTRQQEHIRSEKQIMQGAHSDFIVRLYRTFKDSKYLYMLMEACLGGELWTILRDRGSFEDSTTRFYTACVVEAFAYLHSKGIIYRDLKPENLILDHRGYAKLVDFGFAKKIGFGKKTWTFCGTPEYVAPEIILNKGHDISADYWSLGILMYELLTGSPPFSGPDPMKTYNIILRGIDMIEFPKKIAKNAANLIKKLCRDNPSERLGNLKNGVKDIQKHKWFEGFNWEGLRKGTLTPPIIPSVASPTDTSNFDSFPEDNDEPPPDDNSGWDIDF

[6] = Secondary structure by circular dichroism spectroscopy; type: physicochemical; details: 10 µM peptide in 10 mM PBS pH=7.4, 22°C, 260 to 190 nm
Method in brief: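 CD spectra at 22°C in a 2 mm cuvette, with 10 µM peptide in 10 mM PBS pH 7.4. Scanned 260–190 nm at 0.5 nm intervals with 2 s integration and 100 nm/min. Ten accumulations were averaged per peptide, and output was given as mean residue ellipticity (mdeg × cm2/dmol × residue).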

[7] = molecular target: cGMP-dependent protein kinase Iα (UniProt P00516)
[8] = molecular target: cGMP-dependent protein kinase Iα (UniProt P00516); remark: listed apart in the source

Nc1nc2c(ncn2[C@@H]2O[C@@H]3COP(=O)(O)O[C@H]3[C@H]2O)c(=O)[nH]1 [cGMP, cyclic guanosine-3’,5’-monophosphate]
increase in activity under saturating quantities of cGMP [1]: 15 fold | change in KCa1.1 open probability (NPo) ([2]; 50 nM cGMP with recombinant PKG Iα in bath solution): no significant change | increase of KCa1.1 NPo above the control ([2]; 5 µM cGMP (saturating) with PKG Iα, p<0.002): eight

CC(C)(O)[C@H]1O[C@H]2CC[C@@]3(C)[C@@](O)(CC[C@H]4Cc5c([nH]c6ccccc56)[C@@]43C)C2=CC1=O [paxilline]
additional constriction on paxilline in control arteries [3]: 5% | paxilline-induced constriction in control arteries [4]: 4%

Ac-AEAKAKYEAEAAFFANLKLSD-NH2 [S1.11]
activation of PKG Iα (in words) [5]: complete loss of activity

Ac-ALKSENYADKVEFKDAKYEASALANEFADA-NH2 [S1.7]
activation of PKG Iα (in words) [5]: did not activate the kinase | helicity (secondary structure by CD) [6]: found to not be helical

Ac-DAEAKAKYEAEAAFFANLKLSD-NH2 [S1.10]
EC50 [5]: 45 ± 4 µM

Ac-DVSNKAYEDAEAKAKYEAEAA-NH2 [S1.3]
activation of PKG Iα (in words) [5]: completely abolished kinase activity | helicity (secondary structure by CD) [6]: helicity was compromised but not completely lost

Ac-DVSNKAYEDAEAKAKYEAEAAAAANLKLSD-NH2 [S1.6]
activation of PKG Iα (in words) [5]: equivalent to removal of the entire knob | helicity (secondary structure by CD) [6]: increased degree of helicity

Ac-DVSNKAYEDAEAKAKYEAEAAFFANLK-NH2 [S1.2]
EC50 [5]: 35 ± 4 µM

Ac-DVSNKAYEDAEAKAKYEAEAAFFANLKLSD-NH2 [S1.1]
EC50 [5]: 35 ± 4 µM | activation of PKG Iα (in words) [5]: robust and cooperative activation | effect on KM for the substrate peptide W15 ([5]; control experiment (Figure S4)): did not affect the KM | increase of KCa1.1 channel activity (NPo) versus control ([2]; 100 µM peptide pre-incubated with PKG Iα, +10mV, p<0.05): 6 fold

Ac-EDAEAKAKYEAEAAFFANLKLSD-NH2 [S1.9]
EC50 [5]: 43 ± 5 µM

Ac-NKAYEDAEAKAKYEAEAAFFANLKLSD-NH2 [S1.4]
EC50 [5]: 12 ± 1 µM

Ac-NKAYEDAEAKAKYEAEAAFFANLKLSD-NH2 [S1.4]
maximal velocity of PKG Iα kinase activity with the peptide [7]: 80%

Ac-DVSNKAYEDAEAKAKYEAEAAFFANLK-NH2 [S1.2]
maximal efficacy of activation of PKG Iα kinase activity [8]: 60 % of maximum
